For one test, the system named is HepG2. Briefly: Anticancer activity against human cells HepG2 cells assessed as growth inhibition after 48 hrs by MTT assay. The test is classed as functional, cell-based. Conditions: HepG2, 48 h. The gist of the method:
(§1)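 Cells grown in MEM with 10% heat-inactivated FBS, penicillin, streptomycin and amphotericin-B at 37 °C, 5% CO2, and trypsinized with TPVG. Seeded at 1 × 10⁴ cells/well and allowed to adhere for 24 h, then exposed to a range of concentrations for 48 h. MTT (2 mg/mL in PBS) added for 3 h, formazan dissolved in isopropanol, A540 read. Growth inhibition calculated as (control − test)/control × 100.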

Another test has as its system MCF7. Briefly: Anticancer activity against human cells MCF7 cells assessed as growth inhibition after 48 hrs by MTT assay. The test is classed as functional, cell-based. The note with it: MCF7, 48 h. Put shortly: as §1

Among the data in ChEMBL document CHEMBL3352785, “Study on one-pot four-component synthesis of 9-aryl-hexahydro-acridine-1,8-diones using SiO2-I as a new heterogeneous catalyst and their anticancer activity” (Bioorg Med Chem Lett, 2014) are IC50 values, retold here.

SMILES strings stand for the structures. In brackets after ≈: the same amount, converted by molar mass.

Turning to `CC1(C)CC(=O)C2=C(C1)NC1=C(C(=O)CC(C)(C)C1)C2c1cc(F)ccc1O`, the IC50 in the test on HepG2 is 8.6 µg/mL (≈ 22.4 µM); in the test with MCF7, 6.2 µg/mL (≈ 16.2 µM).

For `CCOc1cccc(C2C3=C(CC(C)(C)CC3=O)NC3=C2C(=O)CC(C)(C)C3)c1`, the half-maximal inhibitory concentration (IC50) came out at 4.8 µg/mL (≈ 12.2 µM) in the test with HepG2 and 4.5 µg/mL (≈ 11.4 µM) in the test on MCF7.

As for `COc1cccc2c1C(=O)c1c(O)c3c(c(O)c1C2=O)C[C@@](O)(C(=O)CO)C[C@@H]3O[C@H]1C[C@H](N)[C@H](O)[C@H](C)O1` [DOXORUBICIN], the IC50 worked out at 1.21 µg/mL (≈ 2.23 µM) in the test with HepG2 and 1.09 µg/mL (≈ 2.01 µM) in the test with MCF7.

As to `CC1(C)CC(=O)C2=C(C1)NC1=C(C(=O)CC(C)(C)C1)C2c1ccccc1O`, the IC50 in the test with HepG2 worked out at 2.6 µg/mL (≈ 7.11 µM); with MCF7 it was 5.9 µg/mL (≈ 16.1 µM).

For `COc1ccc(C2C3=C(CC(C)(C)CC3=O)NC3=C2C(=O)CC(C)(C)C3)cc1`, the IC50 was found to be 8.2 µg/mL (≈ 21.6 µM) with HepG2 and 9.6 µg/mL (≈ 25.3 µM) in the test with MCF7.

For `CC1(C)CC(=O)C2=C(C1)NC1=C(C(=O)CC(C)(C)C1)C2c1cccc(C#N)c1`, the IC50 with HepG2 was determined as 1.4 µg/mL (≈ 3.74 µM); in the test with MCF7, 4.7 µg/mL (≈ 12.6 µM).

For `COc1ccc(C2C3=C(CC(C)(C)CC3=O)NC3=C2C(=O)CC(C)(C)C3)cc1Br`, the concentration for half-maximal inhibition (IC50) is 2.2 µg/mL (≈ 4.8 µM) in the test on HepG2 and 5.3 µg/mL (≈ 11.6 µM) with MCF7.

In the case of `COc1ccc(C2C3=C(CC(C)(C)CC3=O)NC3=C2C(=O)CC(C)(C)C3)c(OC)c1`, the IC50 in the test on HepG2 stood at 1.6 µg/mL (≈ 3.91 µM); in the test on MCF7, 5 µg/mL (≈ 12.2 µM).
